The test system of series [1] is Trypanosoma brucei brucei. The series can be described thus: Antitrypanosomal activity against Trypanosoma brucei brucei TC221 after 72 hrs by alamar blue assay. The series is classed as functional. To be noted: TC221, 72 h. In outline:
(§1)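 T. b. brucei TC221 bloodstream-form proliferation measured by alamarBlue (resazurin reduced to resorufin by living cells); 48 h and 72 h read-outs. IC50 derived per Räz et al. method; each compound tested in duplicate, mean of two values.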

For series [2], the system named is Trypanosoma brucei brucei. In words: Antitrypanosomal activity against Trypanosoma brucei brucei TC221 after 48 hrs by alamar blue assay. To be noted: TC221, 48 h. The series is classed as functional. In outline:
as §1

Series [3] concerns J774.1. The series can be described thus: Cytotoxicity against mouse J774.1 cells after 24 hrs by alamar blue assay. The series is classed as cell-based. As to conditions: J774.1, 24 h.
A short description of series [4]: Selectivity index, ratio of IC50 for mouse J774.1 cells to IC50 for Trypanosoma brucei brucei TC221 measured after 48 hrs. The series is classed as toxicity. As to conditions: J774.1 cells (versus Trypanosoma brucei brucei TC221), read-out: Ratio IC50. In outline: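 Selectivity index computed as IC50 (J774.1 macrophages, alamarBlue) divided by IC50 (T. b. brucei TC221, alamarBlue); duplicate determinations, means used.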

Series [5] concerns the target Rhodesain (Trypanosoma brucei rhodesiense) (UniProt Q95PM0). In words: Inhibition of Trypanosoma brucei rhodesiense rhodesain at 20 uM using Cbz-Phe-Arg-AMC as substrate measured for 5 mins by spectrofluorometric analysis relative to control. The method in brief:
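Rhodesain in 50 mM sodium acetate pH 5.5 with 5 mM DTT, 5 mM EDTA, 200 mM NaCl; inhibitor 20 µM, substrate Cbz-Phe-Arg-AMC; AMC fluorescence (ex 380/em 460 nm) followed 5 min; activity from slopes of fluorescence vs time versus DMSO control; run in duplicate.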

For series [6], the target named is Rhodesain (Trypanosoma brucei rhodesiense, UniProt Q95PM0). In words: Inhibition of Trypanosoma brucei rhodesiense rhodesain using Cbz-Phe-Arg-AMC as substrate measured for 10 mins by spectrofluorometric analysis.
Series [7] concerns the target Rhodesain (Trypanosoma brucei rhodesiense) (UniProt Q95PM0). The series can be described thus: Inhibition of Trypanosoma brucei rhodesiense rhodesain using Cbz-Phe-Arg-AMC as substrate by spectrofluorometric analysis.
Series [8] deals with Leishmania infantum. In words: Antileishmanial activity against Leishmania infantum. The series is classed as functional.
A short description of series [9]: Inhibition of trypanothione reductase.
The nature of series [10]: Aqueous solubility of the compound. The series is classed as physicochemical. To be noted: buffer.
Series [11] can be described thus: Stability of the compound. The series is classed as physicochemical.

Molecules are shown by their SMILES. The source made the active and inactive calls. The calls are words filed in the database; no cut-off is given here.

Rhodesain, sequence (Q95PM0 whole entry): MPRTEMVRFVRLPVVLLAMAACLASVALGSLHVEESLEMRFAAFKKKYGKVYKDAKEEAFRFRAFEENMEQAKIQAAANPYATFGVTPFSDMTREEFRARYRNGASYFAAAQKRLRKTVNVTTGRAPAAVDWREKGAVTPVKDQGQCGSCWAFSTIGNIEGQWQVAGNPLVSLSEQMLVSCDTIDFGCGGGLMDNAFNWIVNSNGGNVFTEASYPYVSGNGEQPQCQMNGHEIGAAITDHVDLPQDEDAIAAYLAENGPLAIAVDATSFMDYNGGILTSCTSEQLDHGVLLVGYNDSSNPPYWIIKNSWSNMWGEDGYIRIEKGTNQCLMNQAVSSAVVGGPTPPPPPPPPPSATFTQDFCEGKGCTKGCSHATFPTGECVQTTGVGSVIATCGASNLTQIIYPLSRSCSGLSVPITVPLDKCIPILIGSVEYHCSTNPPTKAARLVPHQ
Rhodesain (Trypanosoma brucei rhodesiense), sequence (Q95PM0 1-450): as the sequence (Q95PM0 whole entry) above

As for `CC1CCc2nc3ccccc3c(NCCCCCCCCCNc3c4c(nc5ccccc35)CCC(C)C4)c2C1` (stereo not given), the half-inhibitory concentration (IC50) amounted to 0.21 µM in series [1], 0.16 µM in series [2], 1.8 µM in series [3] and 26.6 µM in [6]. The selectivity ratio at 48 h in series [4] was determined as 11.3. Moreover, the inhibition in series [5] was 68%; in series [7], “Dose-dependent effect”. In series [8], the result was Active. For the same compound, the inhibition entry in series [9] was “Active”.

Consider `Nc1c2c(nc3ccc([N+](=O)[O-])cc13)CCCC2`, for which the IC50 is 15.1 µM in series [1] and 8.6 µM in [2]. For the same compound, the selectivity ratio at 48 h in series [4] turned out to be 5.2.

On to `c1ccc2c(NCCCCCNc3c4c(nc5ccccc35)CCCC4)c3c(nc2c1)CCCC3`, for which the IC50 in series [1] turned out to be 6.4 µM; in [2], 5.2 µM. Further, in series [5], the inhibition came to 9%. Also, the outcome in series [8] was Active.

Take `CCC1CCc2nc3ccccc3c(N)c2C1` (stereo not given): the results for the IC50 in [1], in series [2] and in [3] were 17.2 µM, 12.3 µM and 43.6 µM, respectively. Besides, in [4], the selectivity ratio at 48 h is 3.5.

For `O=C1CCCc2nc3ccccc3c(NCCCCCCNc3c4c(nc5ccccc35)CCCC4=O)c21`, the solubility result in [10] is given as “Insoluble”.

As for `O=C1CCCc2nc3ccccc3c(NCCCCCCCCCNc3c4c(nc5ccccc35)CCCC4=O)c21`, the solubility entry in [10] was “Insoluble”.

For `CC1CCc2nc3ccc([N+](=O)[O-])cc3c(N)c2C1` (stereo not given), the figures for the IC50 in [1], in [2] and in series [3] were 4.8 µM, 3.2 µM and 46.4 µM, respectively. For the same compound, the selectivity ratio at 48 h in series [4] amounted to 14.5.

For the compound `CC1CCc2nc3ccccc3c(N)c2C1` (stereo not given), the IC50 in [1] amounted to 18.1 µM; in [2], 15.8 µM; in series [3], 44.9 µM. Besides, in series [4], the selectivity ratio at 48 h was 2.8.

On to `CC1CCc2c(nc3ccc([N+](=O)[O-])cc3c2N)C1` (stereo not given), for which the IC50 in [1] was determined as 3.7 µM; in series [2], 6.1 µM; in [3], 43.3 µM. Besides, the selectivity ratio at 48 h in [4] is 7.1.

Turning to `C1=Cc2c(nc3ccccc3c2NCCCCCCCCCCNc2c3c(nc4ccccc24)CCC=C3)CC1`, the IC50 was 0.88 µM in series [1], 0.29 µM in series [2] and 9.7 µM in series [3]. In addition, the selectivity ratio at 48 h in series [4] amounted to 33.4. Also, the Stability result in series [11] is listed as “Stable”. Further, the outcome in series [8] was Active. Besides, in series [9], the inhibition result is “Active”.

Regarding `Nc1c2c(nc3cc(Cl)ccc13)CCCC2`, the half-maximal inhibitory concentration (IC50) in series [1] was 17.1 µM; in series [2], 12.6 µM; in series [3] it was 41 µM. Moreover, the selectivity ratio at 48 h in series [4] came to 3.3.

With `N=C(N)c1ccc(OCCCCCOc2ccc(C(=N)N)cc2)cc1` [PENTAMIDINE], the IC50 in [2] amounted to 0.0053 µM; in series [3], 38.6 µM. Also, in series [4], the selectivity ratio at 48 h was 7280.

On to `O=C1CCCc2nc3ccccc3c(NCCCCCCCCCCNc3c4c(nc5ccccc35)CCCC4=O)c21`, for which the solubility result in [10] is “Insoluble”.

For `CCCC1CCc2nc3cc(Cl)ccc3c(N)c2C1` (stereo not given), the IC50 in series [1] came to 3.4 µM; in series [2], 2.6 µM; in [3], 8.4 µM. Further, the selectivity ratio at 48 h in series [4] stood at 3.2.

Consider `C1=Cc2c(nc3ccccc3c2NCCCCCCCCNc2c3c(nc4ccccc24)CCC=C3)CC1`, for which the IC50 in [1] is 0.25 µM; in series [2], 0.08 µM; in series [3], 1.7 µM. Moreover, in series [4], the selectivity ratio at 48 h stood at 21.3. The Stability result in series [11] was “Stable”. Besides, the result in [8] was Active. Further, in series [9], the inhibition entry was “Active”.

For the compound `O=C1CCCc2nc3ccccc3c(NCCCCCCCNc3c4c(nc5ccccc35)CCCC4=O)c21`, in series [10], the solubility result was “Insoluble”.

In the case of `CCCC1CCc2nc3ccc(Cl)cc3c(N)c2C1` (stereo not given), the IC50 worked out at 3.4 µM in series [1] and 2.7 µM in [2]. The selectivity ratio at 48 h in [4] worked out at 3.1.

For the compound `CCOC1CCc2nc3cc(Cl)ccc3c(NCCCCCCCCCNc3c4c(nc5cc(Cl)ccc35)CCC(OCC)C4)c2C1` (stereo not given), the IC50 in series [1] came out at 0.71 µM; in [2], 0.63 µM; in series [3] it was 1.7 µM; in series [6], 13.3 µM. Moreover, the selectivity ratio at 48 h in series [4] was 2.8. The inhibition in [5] is 89%; in series [7], “Dose-dependent effect”. Further, the result in [8] was Active. Further, the inhibition entry in series [9] is “Active”.

In the case of `COc1ccc2nc3c(c(NCCCCCCCCCNc4c5c(nc6ccc(OC)cc46)CCCC5)c2c1)CCCC3`, the IC50 in series [1] was 0.14 µM; in [2], 0.12 µM; in series [6], 18.1 µM. Besides, in series [4], the selectivity ratio at 48 h came to 10.6. For the same compound, the inhibition is 82% in [5] and “Dose-dependent effect” in [7]. Also, the outcome in [8] was Active. Moreover, in [9], the inhibition entry was “Active”.

In the case of `CCCCOC1CCc2nc3cc(Cl)ccc3c(NCCCCCCCCCNc3c4c(nc5cc(Cl)ccc35)CCC(OCCCC)C4)c2C1` (stereo not given), the values for the IC50 in series [1], in series [2] and in series [3] were 0.42 µM, 0.43 µM and 8.6 µM, respectively. The selectivity ratio at 48 h in series [4] turned out to be 20. The compound also displayed an inhibition in [5] of 26%. In addition, the result in series [8] was Active. Besides, in [9], the inhibition entry was “Active”.

In the case of `CC1CCc2nc3cc(Cl)ccc3c(N)c2C1` (stereo not given), the IC50 in series [1] was determined as 13.4 µM; in series [2], 6 µM; in series [3], 41.2 µM. For the same compound, in [4], the selectivity ratio at 48 h was determined as 6.9.

On to `CCC1CCc2nc3ccc(Cl)cc3c(N)c2C1` (stereo not given), for which the IC50 in [1] was 3.7 µM; in series [2], 2.7 µM; in series [3] it was 8.3 µM. In addition, the selectivity ratio at 48 h in series [4] stood at 3.1.

Regarding `C1=Cc2c(nc3ccccc3c2NCCCCCCNc2c3c(nc4ccccc24)CCC=C3)CC1`, the IC50 in series [1] is 0.7 µM; in series [2], 0.51 µM; in series [3], 1.8 µM. Besides, the selectivity ratio at 48 h in [4] came to 3.5. In series [11], the Stability result is listed as “Stable”. For the same compound, the result in [8] was Active. The inhibition result in series [9] is “Active”.

As for `CCCC1CCc2nc3ccccc3c(N)c2C1` (stereo not given), the results for the IC50 in series [1] and in series [2] were 3.5 µM and 2.6 µM, respectively. Further, the selectivity ratio at 48 h in [4] came to 16.5.

Regarding `CC1CCc2c(nc3ccccc3c2N)C1` (stereo not given), the IC50 came to 17.6 µM in series [1], 14.5 µM in series [2] and 45 µM in series [3]. In addition, the selectivity ratio at 48 h in series [4] came out at 3.1.

With `CCC1CCc2nc3cc(Cl)ccc3c(N)c2C1` (stereo not given), the results for the 50% inhibitory concentration (IC50) in series [1], in series [2] and in series [3] were 3.5 µM, 2.8 µM and 24.4 µM, respectively. Moreover, the selectivity ratio at 48 h in series [4] came to 8.7.

For `O=C1CCCc2nc3ccccc3c(NCCCCCCCCNc3c4c(nc5ccccc35)CCCC4=O)c21`, the solubility entry in series [10] is listed as “Insoluble”.

For `Nc1c2c(nc3ccc(Cl)cc13)CCCC2`, the IC50 in series [1] was 16.5 µM; in [2] it was 12 µM. Besides, the selectivity ratio at 48 h in series [4] stood at 3.6.

With `CC1(C)CCc2c(nc3cc(Cl)ccc3c2NCCCCCCNc2c3c(nc4cc(Cl)ccc24)CC(C)(C)CC3)C1`, the IC50 stood at 0.72 µM in series [1], 0.64 µM in series [2], 1.7 µM in series [3] and 26.6 µM in series [6]. Besides, the selectivity ratio at 48 h in [4] came to 2.7. Further, the inhibition in series [5] was 64%; in series [7], “Dose-dependent effect”. In addition, the outcome in series [8] was Active. Also, the inhibition entry in series [9] is “Active”.

`Nc1c2c(nc3ccccc13)CCCC2=O`: the values for the IC50 in [1], in [2] and in series [3] were 18 µM, 14.6 µM and greater than 100 µM, respectively. In addition, the selectivity ratio at 48 h in series [4] is greater than 6.8.

`Nc1c2c(nc3ccccc13)CCCC2` [TACRINE]: the figures for the IC50 in series [1] and in [2] were 18.4 µM and 14.6 µM, respectively. Also, in [4], the selectivity ratio at 48 h is greater than 6.8.

Turning to `c1ccc2c(NCCCCCCCCCCNc3c4c(nc5ccccc35)CCCC4)c3c(nc2c1)CCCC3`, the IC50 was determined as 0.15 µM in series [1] and 0.12 µM in series [2]. Moreover, in series [4], the selectivity ratio at 48 h was determined as 15. Besides, the result in series [8] was Active. The inhibition entry in series [9] is “Active”.

Consider `CC1CCc2nc3ccc(Cl)cc3c(N)c2C1` (stereo not given), for which the results for the IC50 in series [1], in series [2] and in [3] were 10.3 µM, 3.9 µM and 43.8 µM, respectively. Besides, the selectivity ratio at 48 h in series [4] is 11.2.

In the case of `C1=Cc2c(nc3ccccc3c2NCCCCCCCCCNc2c3c(nc4ccccc24)CCC=C3)CC1`, the IC50 in series [1] is 0.25 µM; in series [2], 0.09 µM; in series [3], 1.6 µM. The selectivity ratio at 48 h in series [4] stood at 16.7. In addition, the Stability result in series [11] is on record as “Stable”. Further, the outcome in series [8] was Active. Besides, in series [9], the inhibition entry is “Active”.

The values are drawn from ChEMBL document CHEMBL4052757, “Bistacrines as potential antitrypanosomal agents” (Bioorg Med Chem, 2017).
